# Sampled rows, rich in hits. Any-hit rate of the full collection: about 2%.
# TCR-CD3 inh: blocks the human TCR-CD3 interaction | inhibition, % at 9.4 µM | 360,000 tested, 0.37% active | TAMRA-labeled TCR probe fluorescence, biochemical; in the data active = inhibition above about 19%;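 also: recombinant mutant TCR 2C K166C tagged with TAMRA read by polarization; 0% = receptor in buffer alone and 100% = receptor with positive control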
# LEDGF integ inh: blocks HIV-1 LEDGF/p75-dependent DNA integration | 370,000 tested, 0.64% active | inhibition, % at 3.7 µM | AID 743269 | TR-FRET IN-LEDGF/p75 DNA integration, Eu/Cy5;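 active = inhibition above the screen-wide mean plus 3 SD, cut at about 13% in these data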;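 also: signal is the Cy5 over europium emission ratio at 671 and 618 nm; 0% = plate median of compound wells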
# ARFGAP1 inhibitor: inhibitors of rat ARFGAP1; AID 651572; inhibition, % at 16.5 µM; Q62848; 360,000 tested, 0.26% active; Arfgap1-stimulated ARF1 GTP hydrolysis, GDP FP detection;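 active = inhibition above a per-plate limit, mean inhibition of low control wells plus 3 SD, cut at about 25% in these data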;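 also: 0% = DMSO wells with enzyme and 100% = wells lacking Arfgap1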
# Target sequence (Q62848 1-136 limits assumed): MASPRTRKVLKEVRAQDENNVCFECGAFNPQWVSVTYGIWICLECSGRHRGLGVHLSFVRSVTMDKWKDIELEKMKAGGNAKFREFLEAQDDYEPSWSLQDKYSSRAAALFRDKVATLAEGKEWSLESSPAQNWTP
#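 System: truncated rat Arfgap1 GAP domain / Medium: HEPES-based buffer, pH 7.5 / Also added: N-terminally truncated human ARF1-GTP substrate / Incubation: enzyme reaction 120 min at 25 °C after 20 min preincubation / Measured by: FP of antibody-bound GDP Alexa 633 tracer, ex 620/em 688 nm / Replicates: singlicate, each compound tested once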
# ASAP1 inh: blocks human ASAP1-stimulated Arf1 GTP hydrolysis | Q9ULH1 | GDP FP detection | inhibition, % at 16.5 µM | 360,000 tested, 0.19% active | AID 624377; in the data active = inhibition above about 25%;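 also: 0% = vehicle with enzyme and substrate and 100% = no enzyme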
# Target sequence (Q9ULH1 325-724 limits assumed): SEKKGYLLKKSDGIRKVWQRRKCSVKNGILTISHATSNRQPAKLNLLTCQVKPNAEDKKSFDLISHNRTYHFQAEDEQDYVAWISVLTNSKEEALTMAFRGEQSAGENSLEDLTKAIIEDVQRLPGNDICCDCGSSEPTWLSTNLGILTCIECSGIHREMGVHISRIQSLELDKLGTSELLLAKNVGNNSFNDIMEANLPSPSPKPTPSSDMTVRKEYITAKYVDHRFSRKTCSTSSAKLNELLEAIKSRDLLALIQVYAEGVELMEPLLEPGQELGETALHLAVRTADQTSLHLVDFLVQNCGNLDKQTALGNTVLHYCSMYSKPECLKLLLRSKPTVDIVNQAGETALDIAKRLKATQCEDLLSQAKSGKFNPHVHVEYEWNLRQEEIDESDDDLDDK
# MBD2 inh: MBD2-methylated oligo binding inhibition. Q9UBB5. inhibition, % at 4.4 µM. 370,000 tested, 0.31% active. TR-FRET, MBD2 binding to methylated oligonucleotide; in the data active = inhibition above about 13%
# UHRF1 MBD2 ctr: human UHRF1 methylated DNA binding inhibitors; UHRF1 binding to methylated oligo, TR-FRET; inhibition, % at 4.4 µM; 370,000 tested, 0.75% active; AID 687016; in the data active = inhibition above about 21%;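 also: UHRF1 SRA domain binding a hemimethylated CpG hairpin DNA probe; 0% = median of test compound wells and 100% = reference inhibitor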
# IN multimer up: activates HIV-1 integrase multimerization in LEDGF counter-screen; activation, % at 7.7 µM; 2,000 tested, 17% active; TR-FRET HIV-1 integrase multimerization, biochemical; shares compounds with LEDGF integ inh; in the data active = activation above about 8.9%
# TR-FRET interf: optically interferes with TR-FRET readout in LEDGF counter-screen | shares compounds with LEDGF integ inh | TR-FRET optical interference counterscreen, HIV-1 IN multimerization | inhibition, % at 7.7 µM | 2,000 tested, under 10 active;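 active = inhibition above the mean over all tested compounds plus 3 SD, which no compound reached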;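 also: 0% = integrase with antibodies and DMSO and 100% = antibodies without integrase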
# LEDGF integ conf: LEDGF/p75-dependent HIV-1 integration inhibition, confirmation; AID 1053136; 2,000 tested, 36% active; shares compounds with LEDGF integ inh; inhibition, % at 3.7 µM; TR-FRET LEDGF/p75-dependent HIV-1 integration, biochemical; in the data active = inhibition above about 14%
# An asterisk follows results filed as active; · = no result given.
SMILES,TCR-CD3 inh,LEDGF integ inh,ARFGAP1 inhibitor,ASAP1 inh,MBD2 inh,UHRF1 MBD2 ctr,IN multimer up,TR-FRET interf,LEDGF integ conf
Cn1cccc1/C=C1\CCC/C(=C\c2cccn2C)C1=O,3,19*,13,6,-3,0,1,-6,-4
O=C(Cc1cccc(NC(=O)C2CCCN(C(=O)C3CCCC3)C2)c1)Nc1cccc(C(=O)N2CCOCC2)c1 (stereo not given),4,-5,2,9,3,2,·,·,·
COc1cc(C2OCC3C(c4ccc(OC5OC(CO)C(O)C(O)C5O)c(OC)c4)OCC23)ccc1O (stereo not given),14,32*,-13,-8,-4,-1,34*,-120,15*
CC(=O)N1CCC(N(C(=O)Nc2c(F)cccc2F)C(C)C)CC1,3,20*,-1,0,-1,-1,0,-1,-1
C/C=C(\C)CN1CCN(c2ccccc2)CC1,-1,27*,-2,-1,1,-1,0,-1,4
Cc1ccc(/C=C/S(=O)(=O)NCC(=O)OCC(=O)Nc2ccc(C(=O)N(C)C)cc2)cc1,5,2,-4,-2,0,-2,·,·,·
Oc1ccc(Br)cc1-c1cc(-c2ccccc2Cl)[nH]n1,-6,25*,8,3,7,6,1,-6,-4
Oc1ccc(Cl)cc1CNc1cccc2cccnc12,-1,37*,-5,10,-17,-1,0,1,5
N=C1c2ccccc2CN1NC(=O)c1cccc(S(=O)(=O)N2CCCC2)c1,2,89*,-6,-3,-6,-4,-1,6,-4
CC(=O)OC12CCCN(C1)/C(=C/c1ccc(Cl)cc1)C2 (stereo not given),·,2,·,·,7,1,·,·,·
CC(C)C[C@@H](CNCC(=O)[C@H](C)NC(=O)c1[nH]cnc1C(=O)N[C@@H](C)CN)NC(=O)c1nc[nH]c1C(=O)N[C@@H](CO)C(=O)O,-2,2,-18,-18,-4,5,·,·,·
CCN(Cc1ccccc1)S(=O)(=O)c1cc(C(=O)OC)n(C)c1,-5,1,-9,-10,-2,1,·,·,·
Oc1c(Br)cc(Cl)cc1C=Nc1ccc(N2CCOCC2)cc1,6,19*,1,11,-4,2,2,-8,25*
C=CCn1c(SCc2cc(=O)n3ccsc3n2)nnc1C1CCCCC1,4,15*,-6,-7,4,10,6,-29,2
Cc1cc2ccccc2n1CCNC(=O)Cc1ccccc1,6,-2,-2,6,-5,-4,·,·,·
CCCCn1nnnc1C(c1ccccc1)N1CCN(c2cccc(C(F)(F)F)n2)CC1 (stereo not given),8,8,3,6,4,1,·,·,·
O=Cc1ccc(/C=C2\c3ccccc3C(=O)N2c2ccccc2)o1,-4,38*,-4,11,-5,7,2,-10,20*
CC(=O)Nc1ccc(C(=O)/C=C/c2ccco2)cc1,-5,28*,-7,4,1,9,12*,-61,35*
O=C(NC1=C(NC2CCS(=O)(=O)C2)C(=O)c2ccccc2C1=O)c1ccccc1 (stereo not given),4,25*,-3,13,-6,10,1,-4,41*
Oc1ccccc1Oc1ncc(Br)c(N2CCOCC2)n1,2,-4,8,1,1,3,·,·,·
COc1ccc(C(=O)NC2CCN(S(=O)(=O)c3ccccc3F)CC2)cc1,-5,-3,-1,-2,-1,3,·,·,·
O=C(Cc1cccc(NC(=O)C2CCCN(C(=O)c3ccccc3)C2)c1)Nc1ccc(C(=O)N2CCOCC2)cc1 (stereo not given),-6,2,-10,7,0,7,·,·,·
COc1ccc2c(c1)Cc1sc(NC(C)=O)nc1-2,8,15*,0,16,-13,-12,6,-22,27*
COc1cccc(-c2cnc(C(O)c3ccc(Cl)cc3)[nH]2)c1 (stereo not given),5,3,-2,-2,-5,0,·,·,·
O=C(NCc1ccco1)C12CN(Cc3ccccc3)CC1C(c1ccc([N+](=O)[O-])cc1)=NO2 (stereo not given),6,0,15,6,-5,-4,·,·,·
SMILES,TCR-CD3 inh,LEDGF integ inh,ARFGAP1 inhibitor,ASAP1 inh,MBD2 inh,UHRF1 MBD2 ctr,IN multimer up,TR-FRET interf,LEDGF integ conf
Oc1ccc(C[C@H]2CNCCN2CC2(c3ccccc3)CC2)cc1,4,0,1,-5,-4,5,·,·,·
Cc1ccccc1CN1CCC(n2nccc2NC(=O)c2ccc3c(c2)OCO3)CC1,0,-7,8,-1,-1,3,·,·,·
CCC(=O)Nc1sc2c(c1C#N)CC(C)(CC)OC2 (stereo not given),6,3,0,-3,8,7,·,·,·
C=CCCC1CN(Cc2ccc(OC)cc2)S(=O)(=O)c2c(cccc2N(C)S(=O)(=O)c2ccc(C)cc2)O1 (stereo not given),-6,89*,-7,-6,0,-2,2,-10,-8
C=CCSc1nnc(NC(=O)CCN2C(=O)C3CC=CCC3C2=O)s1 (stereo not given),-8,-9,3,-11,1,-1,·,·,·
COc1ccc(-n2[nH]c(C)cc2=O)cc1,4,19*,4,12,3,11,1,-2,1
C=CCNC(=O)CN(C(=O)c1csc2ccc(Cl)cc12)c1cccc(Br)c1,·,5,·,·,-3,-3,·,·,·
O=C(O)c1cc(-c2ccc(/C=C3\NC(=O)N(c4ccc(Cl)cc4)C3=O)o2)ccc1Cl,-15,15*,-7,-1,8,62*,1,-7,27*
O=C(CCSCc1cccc(Cl)c1)NC1CCCC1,6,51*,-1,-4,1,1,3,-17,5
Cc1cccc(Cn2cc(COC(=O)N3CCCC3)nn2)c1,·,-2,·,·,2,2,·,·,·
COCCNc1nc(Nc2ccc(C)cc2C)c2sccc2n1,3,-4,3,-4,2,0,·,·,·
OCCOCCOc1ccc(-c2nn[nH]n2)cc1,7,17*,-7,6,-1,24*,-1,4,-8
S=c1[nH]nc(-c2ccco2)n1/N=C/C=C/c1ccco1,19,21*,1,1,11,26*,16*,-80,74*

# Bioassay records deposited in PubChem BioAssay by The Scripps Research Institute Molecular Screening Center.
